This data set is described as follows: Toxicity liver stage against HepG2, at 10uM. In kind it is cell-based. Details: test concentration 10 uM, cell line HepG2-A16-CD81EGFP. To be noted: human, HepG2-A16-CD81EGFP cells; read-out: INHIBITION
An outline of the steps:
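Uninfected HepG2-A16-CD81EGFP cells, 3 × 10^3 per well, 1536-well, plated on prespotted compound at 10 μM final, parasite-free screening media added to match infected plates; puromycin 10 μM positive, DMSO 0.5% negative; run in parallel with 48 h PbLuc assay at 37 °C, 5% CO2; viability by CellTiter-Glo luminescence, normalized to controls.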
Take `CCOc1ccc(-n2ccc3nc(N4CCCC4)ncc3c2=O)cc1`: the cytotoxicity at 10 µM was -1.19%.

Regarding `CN1CCCC1c1cc2cccnc2n1Cc1ccc(F)cc1` (configuration not stated), the cytotoxicity at 10 µM stood at 5.44%.

On to `CNC(=O)C1CCN(Cc2cc3c(cc2O)CCC3)CC1`, for which the cytotoxicity at 10 µM amounted to 4.83%.

On to `Cn1ccnc1CN1CCc2onc(COCC3CC3)c2C1`, for which the cytotoxicity at 10 µM came to 6.86%.

As for `CC(=O)NCC(=O)N1CCc2[nH]c(-c3ccccc3)nc2C1`, the cytotoxicity at 10 µM was -0.591%.

Turning to `Cc1nn(C)c(C)c1NC(=O)CN1CCOC(CN(C)C)C1` (configuration not stated), the cytotoxicity at 10 µM is -8.72%.

For the molecule `Cc1ccc(C2COCCN2C(=O)c2ccc(F)c(F)c2)o1` (configuration not stated), the cytotoxicity at 10 µM turned out to be 4.96%.

`COc1cccc(CN2C[C@@H]3COC[C@]3(COc3cccnc3)C2)c1`: the cytotoxicity at 10 µM is -64.7%.

Turning to `Cc1ccc(C(=O)N2CCC3(CC2)CC(N2CCCC2)C3)cc1`, the cytotoxicity at 10 µM is -0.77%.

Regarding `COc1ccc(CN2C[C@@H]3OCCN(C)[C@@H]3C2)cc1`, the cytotoxicity at 10 µM was -74.8%.

`Cn1cc(C(=O)NCc2cncc3c2CCNC3)cn1`: the cytotoxicity at 10 µM was -91.6%.

In the case of `CN(C)CCNC(=O)c1cc2n(n1)CCN(C(=O)c1ccco1)C2`, the cytotoxicity at 10 µM turned out to be 2.52%.

For the molecule `CCC(C(=O)NCc1csc(-c2ncccn2)n1)n1cccn1` (configuration not stated), the cytotoxicity at 10 µM is -5.79%.

Take `COCCN1C[C@@H]2CN(Cc3ccsc3)CCC[C@]2(C(=O)O)C1`: the cytotoxicity at 10 µM was -10.6%.

Consider `CC(C)=CCN1C[C@@H]2CC[C@H]1CN(C(=O)CSc1ccncc1)C2`, for which the cytotoxicity at 10 µM was -0.591%.

With `Cc1nnc2n1CCN(Cc1csc(-c3ccsc3)n1)C2`, the cytotoxicity at 10 µM is -12.4%.

For the molecule `Cc1nc(CN(C)C2CCN(CC(=O)N3CCOCC3)C2)no1` (configuration not stated), the cytotoxicity at 10 µM is -4.91%.

Turning to `Cc1nnc(NCc2cccc(OCc3ccccn3)c2)c(C#N)c1C`, the cytotoxicity at 10 µM came out at 5.93%.

For `COc1ccc(NC(=O)N2CCC3(CC2)NC(=O)CC3C(=O)O)c(C)c1` (configuration not stated), the cytotoxicity at 10 µM is -7.34%.

`Cc1nc(CNC(C)c2cccc(N3CCCC3=O)c2)cs1` (configuration not stated): the cytotoxicity at 10 µM was 5.01%.

Regarding `O=c1oc(-c2ccc(F)cc2)nn1CCc1ccncc1`, the cytotoxicity at 10 µM is -3.57%.

As to `O=C1CCC(c2nc(C3CCNCC3)no2)N1` (configuration not stated), the cytotoxicity at 10 µM is -3.96%.

With `CN1CC(C(=O)NCCc2ccn(-c3ccc(F)cc3)n2)CC1=O` (configuration not stated), the cytotoxicity at 10 µM was 3.38%.

As for `COc1ccc(CN2C[C@@H]3COC[C@@H](N4CCN(C)CC4)[C@@H]3C2)cc1`, the cytotoxicity at 10 µM is -103%.

Take `Cc1cc(C)n(CC2CN(Cc3ccc4c(c3)OCCO4)CCO2)n1` (configuration not stated): the cytotoxicity at 10 µM was -22.3%.

In the case of `COc1ccc2cnn(CC(=O)NC3CCCC3)c(=O)c2c1OC`, the cytotoxicity at 10 µM is -2.86%.

In the case of `CCc1nc(N)sc1C(=O)N1CCCC(COc2cccc(C)c2)C1` (configuration not stated), the cytotoxicity at 10 µM was -140%.

Regarding `CCC(=O)N1CCN(CCn2cccn2)c2ncccc2C1`, the cytotoxicity at 10 µM was -106%.

As for `CCCc1nc(C(C)(C)NC(=O)C2CC(=O)N(CC)C2)no1` (configuration not stated), the cytotoxicity at 10 µM came out at 3.51%.

For the molecule `N#Cc1ccc(CNCC2(c3ccccc3)CCOCC2)cc1`, the cytotoxicity at 10 µM came out at 8.78%.

`CCS(=O)(=O)N1CCC2(C1)C(=O)N(C)CCN2Cc1ccncc1` (configuration not stated): the cytotoxicity at 10 µM was -4.78%.

Consider `c1nc2c(c(C3CC3)n1)CCN(CC1CCOC1)CC2` (configuration not stated), for which the cytotoxicity at 10 µM was 1.26%.

`NCc1cnn(-c2ccccc2C(=O)NCCc2ccncc2)c1`: the cytotoxicity at 10 µM is 0.664%.

`CC(C)N(C)Cc1ncn2c1CN(C(=O)C1CCCO1)CCC2` (configuration not stated): the cytotoxicity at 10 µM is -103%.

Regarding `Cc1ccc(CN2CCC(F)(F)C3(CCN(c4cnccn4)C3)C2)o1` (configuration not stated), the cytotoxicity at 10 µM was -3.71%.

For `COc1ccc2c(c1)OCC(Cc1cnccc1N)C2` (configuration not stated), the cytotoxicity at 10 µM stood at 4.28%.

For the molecule `CC(C)NC(=O)N(C)C(c1cccc(F)c1)c1ccccn1` (configuration not stated), the cytotoxicity at 10 µM is 4.86%.

Consider `Cc1ccc(CN2CCN(c3ccc(F)cn3)CC2=O)cc1C`, for which the cytotoxicity at 10 µM was -4.4%.

Take `Cn1nc2c(cc1=O)CN(c1nc3ccccc3s1)CC2`: the cytotoxicity at 10 µM stood at 2.89%.

With `Cc1n[nH]c(C)c1C1CCCN1C(=O)NC(C)(C)C` (configuration not stated), the cytotoxicity at 10 µM was -4.27%.

With `O=C(CCn1ncc2ccccc21)N1CCCC(Cc2cccnc2)C1` (configuration not stated), the cytotoxicity at 10 µM is -1.83%.

Turning to `N#CC1COCCN1C(=O)c1ccc2[nH]cnc2c1` (configuration not stated), the cytotoxicity at 10 µM was -2.87%.

For the molecule `Cc1csc(CN2C[C@@H]3COC[C@]3(COCC(=O)N(C)C)C2)n1`, the cytotoxicity at 10 µM came to 0.851%.

As to `COc1cc(C)c(CNC(C)c2csc(C)n2)cc1OC` (configuration not stated), the cytotoxicity at 10 µM was determined as 5.06%.

For `CNC(=O)COc1c(F)cc(Br)cc1C(C)=O`, the cytotoxicity at 10 µM is 1.44%.

Consider `Cn1ccnc1COc1ccc(COC(=O)C2CCCO2)cc1` (configuration not stated), for which the cytotoxicity at 10 µM was -1.39%.

Regarding `Cc1ccc(-n2cc(S(=O)(=O)Nc3cccc(C(=O)O)c3C)cn2)cc1`, the cytotoxicity at 10 µM was -1.74%.

Consider `CC1CN(C)CCN1C(=O)c1cnc2onc(CC(C)(C)C)c2c1` (configuration not stated), for which the cytotoxicity at 10 µM was -1.6%.

On to `CC(=O)Nc1nc(C(=O)N2CCCC2c2noc(C3CC3)n2)cs1` (configuration not stated), for which the cytotoxicity at 10 µM is -10.5%.

With `O=C(c1ccco1)N1CCO[C@@H]2CN(CC3CC3)CC[C@@H]2C1`, the cytotoxicity at 10 µM was -67.9%.

Consider `CCC(O)CN1CCN(C(=O)c2ccn(-c3cccc(F)c3)n2)CC1` (configuration not stated), for which the cytotoxicity at 10 µM is -1.65%.

With `c1c(-c2nc(CN3CCOCC3)no2)nnn1CC1CCCCC1`, the cytotoxicity at 10 µM was 3.15%.

In the case of `CN(C)C(=O)CO[C@@H]1CN(Cc2ccccc2)[C@@H]2CCCO[C@@H]21`, the cytotoxicity at 10 µM worked out at 3.09%.

Take `Cc1nc(C2CCN(c3ccccc3)CC2)no1`: the cytotoxicity at 10 µM is -28.4%.

Take `COCCCNC(=O)CN1CCCC1c1c(C)nn(C)c1Cl` (configuration not stated): the cytotoxicity at 10 µM was 6.69%.

Take `Cc1ccccc1OCC1CCCN(c2cc(N)nc(N)n2)C1` (configuration not stated): the cytotoxicity at 10 µM worked out at 29%.

As to `CCCn1nc2c(cc1=O)CN(Cc1nc(-c3ccoc3)no1)CC2`, the cytotoxicity at 10 µM is 8.64%.

Regarding `CC(O)(CNc1ccc(Cl)c(C#N)n1)c1ccsc1` (configuration not stated), the cytotoxicity at 10 µM is 3.39%.

`Cc1nc(CN2CCCC(CCc3ccccc3C(F)(F)F)C2)co1` (configuration not stated): the cytotoxicity at 10 µM came out at 0.663%.

In the case of `CN(C)CCN1CCN(C)c2nc(-c3ccccc3)ncc2C1=O`, the cytotoxicity at 10 µM was -11.6%.

As for `CCc1nc(CN2CCOC(CN(C)c3cccnn3)C2)cs1` (configuration not stated), the cytotoxicity at 10 µM worked out at 5.35%.

With `CN(C)S(=O)(=O)NC1CCCc2c1cnn2-c1ccc(C(C)(C)C)cc1` (configuration not stated), the cytotoxicity at 10 µM was 42.5%.

Regarding `C1CC(NCc2nnc(C3CC3)o2)CN(Cc2noc(C3CC3)n2)C1` (configuration not stated), the cytotoxicity at 10 µM is -19%.

In the case of `O=C(Nc1ccc(CCN2CCC(O)CC2)cc1)Nc1cccnc1`, the cytotoxicity at 10 µM was -7.15%.

`CCn1ccnc1CN1CCN(c2cc(C)nc(C3CCCN3)c2)CC1` (configuration not stated): the cytotoxicity at 10 µM was 2.19%.

For `CC1CCN(CCCNC(=O)NC(C)c2nncn2C)CC1` (configuration not stated), the cytotoxicity at 10 µM is -11.6%.

Regarding `COc1nccnc1N1CCC2(CC1)C(=O)N(C)c1ccccc12`, the cytotoxicity at 10 µM is -4.89%.

Consider `CCc1ccccc1-n1nnc(C(=O)O)c1-c1ccccn1`, for which the cytotoxicity at 10 µM was -6.42%.

Consider `CC(C)(C)NC(=O)CN1CCN(C(=O)Nc2ccc(F)cc2F)CC1`, for which the cytotoxicity at 10 µM is -23.2%.

Consider `O=C(CCO)N1C[C@@H]2CC[C@H]1CN(C1Cc3ccccc3C1)C2`, for which the cytotoxicity at 10 µM was -0.608%.

For `CCn1cc(Cl)c(C(=O)NCc2cnn(C)c2)n1`, the cytotoxicity at 10 µM was -4.41%.

Regarding `Cn1ncc2c1CCCC2NCc1cccc(C(F)(F)F)c1` (configuration not stated), the cytotoxicity at 10 µM is -8.25%.

With `COCCNC(=O)[C@@]12CCO[C@@H]1CCN(Cc1scnc1C)C2`, the cytotoxicity at 10 µM is -10.6%.

With `CCNc1nc2cn(-c3ccc(C)c(C)c3)c(=O)c-2c[nH]1`, the cytotoxicity at 10 µM turned out to be 0.255%.

Take `COc1cc2c(cc1OC)S(=O)(=O)N(Cc1cnn(C)c1)C2=O`: the cytotoxicity at 10 µM is 12.6%.

Turning to `COC(=O)c1ccc(N2CCN(CCN3CCOCC3)C(C)C2)cc1` (configuration not stated), the cytotoxicity at 10 µM is -13.6%.

As for `CC(C)Cn1nccc1NC(=O)CN1CCOC(Cn2cccn2)C1` (configuration not stated), the cytotoxicity at 10 µM is -12%.

Regarding `CC(C)C(=O)NCC(=O)N1CCC2(CC1)c1ccccc1[C@@H](N)[C@@H]2O`, the cytotoxicity at 10 µM was 0.174%.

As to `Cc1ncsc1C(=O)OCC1CCN(c2ccccc2)C1` (configuration not stated), the cytotoxicity at 10 µM is 27.5%.

On to `CCN1C(=O)C2(CCOCC2)c2cc(NC(=O)c3cccn3C)ccc21`, for which the cytotoxicity at 10 µM was -2.13%.

As to `CC(=O)N1C[C@@H]2CN(S(=O)(=O)C3CC3)CCO[C@@H]2C1`, the cytotoxicity at 10 µM is -107%.

Consider `O=C(Nc1ccc2c(c1)C(=O)NC2=O)c1ccc(Cl)s1`, for which the cytotoxicity at 10 µM was -3.96%.

Turning to `Cc1ccc(-c2cn[nH]c2C2CCCN(c3cc(N)ncn3)C2)cc1` (configuration not stated), the cytotoxicity at 10 µM amounted to 55.4%.

Regarding `COc1cc(OC)cc(-c2cc(N)on2)c1`, the cytotoxicity at 10 µM was determined as 7.79%.

For `Cc1ccccc1C(N)c1ccncc1` (configuration not stated), the cytotoxicity at 10 µM is -0.871%.

For `Cc1nc2cc(O)nn2c(C)c1CCC(=O)N(C)CCC(C)C`, the cytotoxicity at 10 µM was -146%.

Consider `Cc1cc(C(=O)N[C@@H]2CCNC[C@H]2O)ccc1Cl`, for which the cytotoxicity at 10 µM was -18.4%.

On to `COc1c(C(=O)NCc2cnn(C)c2C)nnn1Cc1ccccc1`, for which the cytotoxicity at 10 µM was -11.3%.

Regarding `COc1ccccc1OCc1nc2cc3c(cc2c(=O)o1)OCCCO3`, the cytotoxicity at 10 µM was found to be 1.37%.

Turning to `Cc1ccc(CN2CCC3(CCCN(C(=O)N(C)C)C3)C2)cc1` (configuration not stated), the cytotoxicity at 10 µM stood at 6.28%.

`O=C1CSc2ccccc2N1CC(=O)N1CCCCC1c1nccs1` (configuration not stated): the cytotoxicity at 10 µM worked out at 14.4%.

`Cc1cnn(C2CN(CC(=O)Nc3cccnc3)C2)c1`: the cytotoxicity at 10 µM is -8.11%.

As to `CNc1[nH]nc(N)c1C(=O)Nc1ccccc1`, the cytotoxicity at 10 µM came out at 6.56%.

As for `COc1ccc(S(=O)(=O)N2CCc3ccc(Cl)cc32)cc1C(=O)O`, the cytotoxicity at 10 µM is -11.6%.

With `CC(C)c1cc(C(=O)N2CCCC2c2nc(-c3ccccc3)no2)[nH]n1` (configuration not stated), the cytotoxicity at 10 µM was -4.5%.

As to `N#Cc1cc2cc(Cl)cnc2nc1O`, the cytotoxicity at 10 µM was 4.29%.

Regarding `Cc1noc(C)c1CN1CCCC(CN(C(=O)OC(C)(C)C)C(C)C)C1` (configuration not stated), the cytotoxicity at 10 µM amounted to 2.42%.

Values taken from ChEMBL document CHEMBL4513216, “Probing the Open Global Health Chemical Diversity Library for Multistage-Active Starting Points for Next-Generation Antimalarials” (ACS Infect Dis, 2020).
